Tests used:
AeKir = AeKir (Aedes aegypti, UniProt L0EQS9); experiment: fluorescence-based in vitro thallium; type: cell-based; details: HEK293
In short: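 Fluorescence thallium-flux read-out in HEK293 cells expressing AeKir under tetracycline induction. Signals normalized to baseline Tl+ flux in the same line left uninduced by tetracycline. IC50 is the mean ± SEM of at least three independent experiments. Percent inhibition is taken at the highest concentration tested.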

[1] = system: first instar (Liverpool, LVP) Ae. aegypti; experiment: larvae toxicity screen, small molecules added to the rearing water; type: in vivo; details: for mortality at 48 h compared to VU854: 100 μM, first instar LVP larvae, one-way ANOVA, Dunnett's test; for mortality at 100 µM: Aedes aegypti, 48 h, read-out: mortality at 48 h
[2] = system: first instar (LVP or PR) Ae. aegypti; experiment: larval toxicity concentration response curve; type: in vivo

SMILES | inhibition at 30000 µM (AeKir) [%] | other results
CC(Nc1cc(N2CCN(S(=O)(=O)c3ccc(F)cc3)CC2)ccc1[N+](=O)[O-])c1ncco1 (stereo not shown) [Compound 9l, 5-(4-((4-fluorophenyl)sulfonyl)piperazin-1-yl)-2-nitro-N-(1-(oxazol-2-yl)ethyl)aniline] | 109 | –
Cc1nnc(CNc2cc(N3CCN(S(=O)(=O)c4ccc(F)cc4)CC3)ccc2[N+](=O)[O-])o1 [Compound 9g, 5-(4-((4-fluorophenyl)sulfonyl)piperazin-1-yl)-N-((5-methyl-1,3,4-oxadiazol-2-yl)methyl)-2-nitroaniline] | 110 | –
O=[N+]([O-])c1ccc(N2CCN(S(=O)(=O)c3ccc(F)cc3)CC2)cc1NCc1cc2ccccc2o1 [Compound 9t, N-(benzofuran-2-ylmethyl)-5-(4-((4-fluorophenyl)sulfonyl)piperazin-1-yl)-2-nitroaniline] | 10 | –
O=[N+]([O-])c1ccc(N2CCN(S(=O)(=O)c3ccc(F)cc3)CC2)cc1NCc1nccs1 [Compound 9h, 5-(4-((4-fluorophenyl)sulfonyl)piperazin-1-yl)-2-nitro-N-(thiazol-2-ylmethyl)aniline] | 97 | –
O=[N+]([O-])c1ccc(N2CCN(S(=O)(=O)c3ccc(F)cc3)CC2)cc1NCc1ncco1 [Compound 9k, 5-(4-((4-fluorophenyl)sulfonyl)piperazin-1-yl)-2-nitro-N-(oxazol-2-ylmethyl)aniline] | 98 | –
O=[N+]([O-])c1ccc(N2CCN(S(=O)(=O)c3ccc(F)cc3)CC2)cc1F [Compound 8, 1-(3-fluoro-4-nitrophenyl)-4-((4-fluorophenyl)sulfonyl)piperazine] | 100 | mortality at 48 h compared to VU854 [1]: significantly greater mortality; mortality at 100 µM [1]: 100%; times more potent against the LVP strain (versus PR) ([2]; CRC, 48 h): ~ 2 times
O=[N+]([O-])c1ccc(N2CCN(S(=O)(=O)c3ccc(F)cc3)CC2)cc1NCc1ncon1 [Compound 9p, N-((1,2,4-oxadiazol-3-yl)methyl)-5-(4-((4-fluorophenyl)sulfonyl)piperazin-1-yl)-2-nitroaniline] | 109 | mortality at 48 h compared to VU854 [1]: significantly greater mortality; mortality at 100 µM [1]: 99%; mortality at 100 µM ([2]; Aedes aegypti, 48 h, read-out: maximal mortality within 48 h): ~50%; pathology observed in treated larvae ([2]; contiguous trail of excrement from midgut beyond the rectum): constipation or excretory failure
Cc1cnc(CNc2cc(N3CCN(S(=O)(=O)c4ccc(F)cc4)CC3)ccc2[N+](=O)[O-])o1 [Compound 9n, 5-(4-((4-fluorophenyl)sulfonyl)piperazin-1-yl)-N-((5-methyloxazol-2-yl)methyl)-2-nitroaniline] | 100 | mortality at 48 h compared to VU854 [1]: similarly efficacious as VU854
Cc1nnc(CNc2cc(N3CCN(S(=O)(=O)c4ccc(F)cc4)CC3)ccc2[N+](=O)[O-])s1 [Compound 9s, 5-(4-((4-fluorophenyl)sulfonyl)piperazin-1-yl)-N-((5-methyl-1,3,4-thiadiazol-2-yl)methyl)-2-nitroaniline] | 61 | mortality at 48 h compared to VU854 [1]: similarly efficacious as VU854
Cc1nc(CNc2cc(N3CCN(S(=O)(=O)c4ccc(F)cc4)CC3)ccc2[N+](=O)[O-])no1 [Compound 9q, 5-(4-((4-fluorophenyl)sulfonyl)piperazin-1-yl)-N-((5-methyl-1,2,4-oxadiazol-3-yl)methyl)-2-nitroaniline] | 109 | mortality at 48 h compared to VU854 [1]: similarly efficacious as VU854
Cc1ncc(CNc2cc(N3CCN(S(=O)(=O)c4ccc(F)cc4)CC3)ccc2[N+](=O)[O-])s1 [Compound 9j, 5-(4-((4-fluorophenyl)sulfonyl)piperazin-1-yl)-N-((2-methylthiazol-5-yl)methyl)-2-nitroaniline] | 111 | –
O=[N+]([O-])c1ccc(N2CCN(S(=O)(=O)c3ccc(F)cc3)CC2)cc1NCc1nc2ccccc2o1 [Compound 9u, N-(benzo[d]oxazol-2-ylmethyl)-5-(4-((4-fluorophenyl)sulfonyl)piperazin-1-yl)-2-nitroaniline] | 29 | –
Cc1cc(CNc2cc(N3CCN(S(=O)(=O)c4ccc(F)cc4)CC3)ccc2[N+](=O)[O-])no1 [Compound 9f, 5-(4-((4-fluorophenyl)sulfonyl)piperazin-1-yl)-N-((5-methylisoxazol-3-yl)methyl)-2-nitroaniline] | 109 | –
O=[N+]([O-])c1ccc(N2CCN(S(=O)(=O)c3ccc(F)cc3)CC2)cc1NCc1cnco1 [Compound 9m, 5-(4-((4-fluorophenyl)sulfonyl)piperazin-1-yl)-2-nitro-N-(oxazol-5-ylmethyl)aniline] | 99 | –
O=[N+]([O-])c1ccc(N2CCN(S(=O)(=O)c3ccc(F)cc3)CC2)cc1NCc1ccco1 [Compound 9a, 5-(4-((4-fluorophenyl)sulfonyl)piperazin-1-yl)-N-(furan-2-ylmethyl)-2-nitroaniline] | 96 | –
O=[N+]([O-])c1ccc(N2CCN(S(=O)(=O)c3ccc(F)cc3)CC2)cc1NCc1ccon1 [Compound 9r, 5-(4-((4-fluorophenyl)sulfonyl)piperazin-1-yl)-N-(isoxazol-3-ylmethyl)-2-nitroaniline] | 99 | –
CC(Nc1cc(N2CCN(S(=O)(=O)c3ccc(F)cc3)CC2)ccc1[N+](=O)[O-])c1nccs1 (stereo not shown) [Compound 9i, 5-(4-((4-fluorophenyl)sulfonyl)piperazin-1-yl)-2-nitro-N-(1-(thiazol-2-yl)ethyl)aniline] | 107 | –
Cc1ncc(CNc2cc(N3CCN(S(=O)(=O)c4ccc(F)cc4)CC3)ccc2[N+](=O)[O-])o1 [Compound 9o, 5-(4-((4-fluorophenyl)sulfonyl)piperazin-1-yl)-N-((2-methyloxazol-5-yl)methyl)-2-nitroaniline] | 106 | –

Reference: paper PMC7856040 (ChemMedChem, 2020)
